Screening results as filed in PubChem.
Most compounds without a hit are left out; they make up all but 0.6% or so of the library.
LANA DNA inh = blocks KSHV LANA C-terminal domain binding to DNA; MBP-C-LANA/FAM-LBS DNA binding, fluorescence polarization; inhibition, % at 9 µM; hit rate 0.078% among 340,000;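 active = highest replicate inhibition at or above 60% at 9 µM, even if other replicates fall short; inactive = all replicates below 60% inhibition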;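 also: 0% = neutral control wells and 100% = 4 µM acridine orange control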
Tn6 DDE FP = disrupts Tn6 cyclic peptide binding to fibrin D-Dimer-E complex; P02675; inhibition, % at 8.3 µM; AID 720509; hit rate 0.21% among 370,000; Fibrin DD(E) TRITC-Tn6 fluorescence polarization displacement;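 active = inhibition above a per-campaign cutoff: mean of compounds within control limits plus 3 SD, cut at about 15% in these data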;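 also: 0% = median of all compound wells on the plate and 100% = blocking peptide control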
Tn7 DDE FP = disrupts Tn7 cyclic peptide binding to fibrin D-Dimer-E complex | P02675 | FP displacement of FITC-Tn7 peptide from fibrin DD(E); 0% = median of compound wells per plate | inhibition, % at 8.3 µM | hit rate 0.13% among 370,000;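 active = inhibition above the mean of compounds falling within the control limits plus 3 SD of them, cut at about 14% in these data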;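 also: 0% = plate median of compound wells and 100% = 10 µM Aha-Tn7 peptide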
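Assay system: Human clot-derived fibrin DD(E) complex | Buffer or medium: Tris/NaCl/CaCl2 buffer, pH 7.8 | Repeats: One replicate per compound | Benchmarks: Aha-Tn7 high control | Measure: % inhibition scaled between sample-field median and high-control FP | Schedule: 10 min plus 3 h, room temperature | Signal: Fluorescence polarization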
Rtt109 HAT inh = C. albicans Rtt109 histone acetyltransferase inhibition; Q5AAJ8; hit rate 0.16% among 330,000; inhibition, % at 34.9 µM; purified Rtt109/Vps75, ThioGlo CoA-SH fluorescence, 4 h; AID 540336;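 active = inhibition of at least 50% in every replicate; inconclusive = best replicate reaches 50% inhibition but some replicates fall short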
Target sequence (Q5AAJ8 whole entry, looked up): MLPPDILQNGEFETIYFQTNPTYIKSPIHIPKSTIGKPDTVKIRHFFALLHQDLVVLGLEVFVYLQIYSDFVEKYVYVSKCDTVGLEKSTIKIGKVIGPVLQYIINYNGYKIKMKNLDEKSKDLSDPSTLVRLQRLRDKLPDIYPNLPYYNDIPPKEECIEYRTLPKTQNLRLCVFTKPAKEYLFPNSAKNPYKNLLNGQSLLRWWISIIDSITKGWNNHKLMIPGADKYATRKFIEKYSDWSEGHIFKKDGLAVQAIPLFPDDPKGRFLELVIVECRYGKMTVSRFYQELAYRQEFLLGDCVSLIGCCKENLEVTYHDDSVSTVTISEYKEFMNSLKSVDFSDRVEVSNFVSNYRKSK
Keap1-Nrf2 PPI = inhibitors of human Keap1-Nrf2 protein-protein interaction | Q14145 | hit rate 0.15% among 340,000 | inhibition, % at 9.4 µM | Keap1 Kelch-Nrf2 peptide fluorescence polarization, 1536-well | AID 504523; in the data active = inhibition above about 12%; inconclusive = no clear call, values can overlap the other calls; inactive = below about 7.3%;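 also: human Keap1 Kelch domain with fluorescein labeled Nrf2 9mer peptide probe; 0% = neutral control wells and 100% = peptide positive control; higher means more block of Keap1 binding to Nrf2 peptide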
* = called active by the depositor; ? = inconclusive; . = not tested or not shown; + = active, no number.

SMILES	LANA DNA inh	Tn6 DDE FP	Tn7 DDE FP	Rtt109 HAT inh	Keap1-Nrf2 PPI
C#CCOCCOCCOCCNc1nc(N2CCN(C(=O)CCCCCCCCCCNC(=O)[C@H]([C@@H](C)CC)n3cc(CCCCN=C(N)N)nn3)CC2)nc(N2CCN(C(=O)CCCCCCCCCCNC(=O)[C@H](CO)n3cc(CCCCCN)nn3)CC2)n1	-4	.	.	87*	-11
CCOC(=O)[C@]12CCCCC/C=C\1N(CCc1ccc(Cl)cc1)C(=O)[C@H]2CC(=O)NCCCCc1ccccc1	.	-8	0	.	.
CC(=O)Nc1ccc(NC(=O)c2nc(S(=O)(=O)Cc3ccccc3)ncc2Cl)cc1	-1	-6	-3	113*	0
C#CCOCCOCCOCCNc1nc(N2CCN(C(=O)[C@H](CCCN=C(N)N)n3cc(C(N)[C@@H](C)CC)nn3)CC2)nc(N2CCN(C(=O)[C@H](CCCCN)n3cc([C@@H](N)[C@H](C)CC)nn3)CC2)n1 (stereo partly specified)	-2	3	-5	54*	5
CCCCCCCCN1C(=O)N2Cc3cc(F)ccc3C2CS1(=O)=O (stereo unspecified)	.	-8	-9	.	.
O=C(Cc1ccccc1)Nc1nnc(-c2cccnc2)s1	.	6	0	.	.
CCCCNS(=O)(=O)c1ccc(NC(=O)Cc2ccccc2[N+](=O)[O-])cc1	1	-1	-1	53*	1
Cc1cc(N2CCN(Cc3ccccc3)CC2)n2nc(C)nc2n1	.	-4	0	.	.
C#CCOCCOCCOCCNc1nc(N2CCN(C(=O)C([C@@H](C)O)n3cc([C@@H](N)CCCCN)nn3)CC2)nc(N2CCN(C(=O)[C@H](CCCCN)n3cc([C@@H](N)CC(N)=O)nn3)CC2)n1 (stereo partly specified)	2	4	1	91*	-1
O=C(O)c1ccccc1NS(=O)(=O)c1ccc(N/N=C/c2ccc(O)c(O)c2)c([N+](=O)[O-])c1	80*	-17	-7	-1	8
CC[n+]1ccc(/C=C/c2ccc(N(C)C)cc2)c2ccccc21	-15	39*	-4	-12	-4
COc1ccc(-n2c(COc3ccc(Cl)cc3)nnc2SCC(=O)Nc2ccc(Oc3ccccc3)cc2)cc1	.	-12	-2	.	.
Nc1nc2ccc(S(=O)(=O)N3CCCCC3)cc2s1	0	10	-2	152*	-8
COc1cccc(/C=C/C(=O)NCc2cn3cc(Cl)ccc3n2)c1	77*	-7	0	23	3
COc1cc2c(cc1NC(=O)CSc1nnc(-c3cccc(Cl)c3)n1Cc1ccco1)oc1ccccc12	.	-2	-5	.	.
Nc1ccc(N2CCN(CCCCN3C(=O)C4CCCN4C3=O)CC2)cc1 (stereo unspecified)	-9	50*	1	39	0
Cc1c(Cl)cccc1NS(=O)(=O)c1ccc2c(c1)C1C=CCC1C(c1ccc(C(=O)O)cc1)N2 (stereo unspecified)	111*	.	.	13	-3
CCN(CC)C(=O)CC[C@@H]1CC[C@]2(CCCN(Cc3ccccn3)C2)O1	.	7	3	.	.
Cc1nc2ccc(S(=O)(=O)N3CCCCC3)cc2s1	0	-4	-3	-1	-7
COc1ccc(-n2c(SCC(=O)Nc3ccc(OCc4ccccc4)cc3)nnc2-c2ccc(C)cc2)cc1	.	5	-4	.	.
COC(=O)C[C@@H]1CC[C@H]2[C@@H](COc3ccc(NC(=O)Nc4ccccc4)cc3C(=O)N2C)O1	.	0	4	.	.
O=C(CCl)N1c2ccccc2Oc2ccc3ccccc3c21	6	39*	16*	-23	-2
NC(=O)c1cc(-c2csc(NCCc3ccccc3)n2)ccc1O	-1	-2	0	3	-5
CCOC(=O)c1csc(NC(=O)C2CCCN(S(=O)(=O)c3ccc(Br)s3)C2)n1 (stereo unspecified)	.	0	-7	.	.
CC(=O)[C@@]1(O)Cc2c(O)c3c(c(O)c2[C@H](O[C@H]2C[C@H](N)[C@H](O)[C@H](C)O2)C1)C(=O)c1ccccc1C3=O	.	198*	51*	.	.
SMILES	LANA DNA inh	Tn6 DDE FP	Tn7 DDE FP	Rtt109 HAT inh	Keap1-Nrf2 PPI
CC(C)(C)S(=O)N1Cc2cc(C(=O)NCc3ccc(Oc4ccccc4)cc3)nc(-c3cccc(-c4cc5ccccc5o4)c3)c2[C@H]1CCO (stereo partly specified)	.	17*	4	.	.
CN1CCN(C(c2ccccn2)c2cc(Cl)c3cccnc3c2O)CC1 (stereo unspecified)	3	5	1	56*	-26
COc1ccc(Cc2nnc(NC(=O)c3cc(OC)c(OC)c(OC)c3)s2)cc1	2	2	0	55*	-4
CCc1ccc(C(=O)CSc2ncn[nH]2)cc1	0	-4	-10	+	-1
O=C(/C=C/Nc1ccc(S(=O)(=O)Nc2ncccn2)cc1)c1ccc(Cl)c(Cl)c1	20	-4	-3	-4	15*
CC(C)CC(=O)Nc1nnc(CSCc2ccc(F)cc2)s1	75*	-9	6	-3	-2
CC(C)CN1C(=O)C[C@@]2(C(=O)N(C)c3ccc(NC(=O)C(C)(C)C)cc32)C1c1ccccc1 (stereo partly specified)	.	-6	2	.	.
COc1ccc(NC(=O)c2ccc(NC(=O)c3ccncc3)cc2)cc1	2	7	3	-2	-2
O=C(/C(=N/N=C/c1ccc(O)c(O)c1O)c1ccccc1)c1ccccc1	2	-4	-8	78*	2
CCN(CC)C(=O)CSc1nnc(-c2ccc(C(C)(C)C)cc2)n1-c1ccc(Cl)cc1	.	0	4	.	.
CCOC(=O)CC[C@H]1CC[C@]2(CCCN(S(C)(=O)=O)C2)O1	.	-1	7	.	.
O=C(CCCN1C(=O)/C(=C\c2ccccc2)SC1=S)Nc1ccc(O)cc1C(=O)O	-1	2	4	?	-7
CC(C)C(NS(=O)(=O)c1cccc2nsnc12)C(=O)NC1CCCCC1C (stereo unspecified)	0	.	.	-2	1
CC(C)CCNC(=O)C1CCN(S(=O)(=O)c2ccc3c(c2)CC(C)N3C(=O)C2CCC2)CC1 (stereo unspecified)	-1	-3	4	94*	-3
Cc1cccc(S(=O)(=O)NC(=O)C2(C)CCN2C(=O)Cc2cc(F)ccc2F)c1 (stereo unspecified)	.	6	0	.	.
CC(=O)Nc1ccc(OCC(=O)NCc2ccccc2)cc1	-2	0	4	52*	-10
COc1ccc(N2CCN(C(=O)CSc3nnc(-c4cccnc4)n3-c3ccccc3)CC2)cc1	1	4	9	53*	-2
O=C(CCc1nnc(C2(c3ccc(Cl)cc3)CCC2)o1)NCCCn1cccn1	-2	-8	0	50*	-2
O=C(CCCSc1nc2ccccc2[nH]1)NC1CCCCC1	0	4	-5	56*	-3
CC(=O)Nc1ccc(S(=O)(=O)Nc2nc3ccccc3nc2Nc2ccc(C(=O)O)c(O)c2)cc1	90*	-7	-5	-5	4
N#CC1=C(S)N(c2ccccc2)C(c2ccc(-c3cccc(Cl)c3)o2)NC1=O (stereo unspecified)	1	4	0	99*	-5
O=C(CN1C(=O)/C(=C\c2ccco2)SC1=S)Nc1ccc(O)cc1C(=O)O	64*	-10	-2	2	-5
O=C(NCCN1CCCCC1)Nc1ccc([N+](=O)[O-])cc1	-1	7	-4	51*	1
Cc1ccccc1/C=C/C(=O)NCC(=O)N1CCC(N(C)C2CCCCC2C)CC1 (stereo unspecified)	3	5	3	60*	-3
